Legend:
Glucocorticoid receptor [1] = biological target: T1, Glucocorticoid receptor (Homo sapiens, UniProt P04150); assay: Agonist activity at glucocorticoid receptor in human A549 cells assessed as inhibition of PMA-induced AP-1 activation by luciferase reporter gene assay; type: cell-based
T1 sequence (P04150 whole entry): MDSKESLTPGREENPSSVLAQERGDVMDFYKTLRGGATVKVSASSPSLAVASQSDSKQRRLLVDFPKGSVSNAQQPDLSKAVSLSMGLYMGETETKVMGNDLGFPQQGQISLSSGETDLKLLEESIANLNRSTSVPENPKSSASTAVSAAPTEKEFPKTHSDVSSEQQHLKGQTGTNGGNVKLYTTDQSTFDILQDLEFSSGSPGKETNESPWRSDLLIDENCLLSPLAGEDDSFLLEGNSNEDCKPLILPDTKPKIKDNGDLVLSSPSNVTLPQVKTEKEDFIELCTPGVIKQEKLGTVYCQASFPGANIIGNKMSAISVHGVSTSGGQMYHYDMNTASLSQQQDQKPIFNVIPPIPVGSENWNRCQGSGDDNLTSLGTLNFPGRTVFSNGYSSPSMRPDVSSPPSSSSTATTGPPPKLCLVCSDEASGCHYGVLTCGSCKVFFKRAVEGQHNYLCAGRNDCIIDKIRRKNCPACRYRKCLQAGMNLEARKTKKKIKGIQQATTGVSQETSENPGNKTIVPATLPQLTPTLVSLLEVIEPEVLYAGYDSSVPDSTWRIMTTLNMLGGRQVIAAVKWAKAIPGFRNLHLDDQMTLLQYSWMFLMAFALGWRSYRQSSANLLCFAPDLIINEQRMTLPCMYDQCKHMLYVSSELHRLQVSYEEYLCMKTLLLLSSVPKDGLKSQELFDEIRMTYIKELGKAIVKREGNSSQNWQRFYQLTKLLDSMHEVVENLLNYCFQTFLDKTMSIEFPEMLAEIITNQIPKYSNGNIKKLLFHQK

[2] = biological target: T2, Glucocorticoid receptor (Homo sapiens) (UniProt P04150); assay: Agonist activity at glucocorticoid receptor in human A549 cells assessed as inhibition of PMA-induced AP-1 activation by luciferase reporter gene assay relative to dexamethasone; type: cell-based
T2 sequence (whole entry): T1 sequence (P04150 whole entry)
In short: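 A549 lung epithelial cells stably carrying a luciferase reporter with 5 copies of the AP-1 response element; AP-1 induced with PMA (15 ng/ml). Compound inhibition of induction read as decreased luciferase. […] Means of two or more experiments in triplicate.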

[3] = biological target: T2, Glucocorticoid receptor (Homo sapiens); assay: Transactivation of glucocorticoid receptor ligand binding domain (unknown origin) transfected in human HeLa cells assessed as activation of NP-1 by GAL4 luciferase reporter gene assay relative to dexamethasone; type: cell-based
In short: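 HeLa line (NP-1) stably transfected with a GR ligand binding domain chimera in a GAL4 luciferase reporter system, run in agonist mode. Direct GR-LBD activation read as increased luciferase activity. Means of two or more experiments in triplicate.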

Glucocorticoid receptor [4] = biological target: T1, Glucocorticoid receptor; assay: Transactivation of glucocorticoid receptor ligand binding domain (unknown origin) transfected in human HeLa cells assessed as activation of NP-1 by GAL4 luciferase reporter gene assay; type: cell-based
Glucocorticoid receptor [5] = biological target: T1, Glucocorticoid receptor; assay: Binding affinity to glucocorticoid receptor (unknown origin) by fluorescence polarization assay
Glucocorticoid receptor [6] = biological target: T1, Glucocorticoid receptor; assay: Agonist activity at glucocorticoid receptor in human A549 cells assessed as inhibition of IL-1beta-induced NF-kappaB dependent E-selectin activation by luciferase reporter gene assay; type: cell-based
[7] = biological target: T2, Glucocorticoid receptor (Homo sapiens); assay: Agonist activity at glucocorticoid receptor in human A549 cells assessed as inhibition of IL-1beta-induced NF-kappaB dependent E-selectin activation by luciferase reporter gene assay relative to dexamethasone; type: cell-based

| SMILES | EC50 (Glucocorticoid receptor [1]) [µM] | Efficacy [2] [%] | Efficacy [3] [%] | EC50 (Glucocorticoid receptor [4]) [µM] | Ki (Glucocorticoid receptor [5]) [µM] | EC50 (Glucocorticoid receptor [6]) [µM] | Efficacy [7] [%] |
| --- | --- | --- | --- | --- | --- | --- | --- |
| CC(C)(Cc1ccc2c(cnn2-c2ccc(F)cc2)c1)C(=O)Nc1nncs1 | 4.32 | 36 |  |  |  |  |  |
| CC(C)(C(=O)Nc1nccs1)[C@H](c1ccccc1)c1ccc2c(cnn2-c2ccc(F)cc2)c1 | 0.4 | 56 | 59 | 0.435 | 0.0079 | 0.058 | 81 |
| CC(C)(C(=O)Nc1nncs1)[C@@H](c1ccccc1)c1ccc2c(cnn2-c2cccnc2)c1 | 0.019 | 74 | 57 | 0.132 | 0.0009 | 0.019 | 77 |
| CC(C)(C(=O)Nc1nncs1)[C@H](c1ccccc1)c1ccc2c(cnn2-c2cccnc2)c1 | 0.349 | 58 |  | > 10 | 0.004 | 0.185 | 35 |
| CC(C)(C(=O)Nc1nncs1)[C@@H](c1ccccc1)c1ccc2[nH]ncc2c1 | 0.024 | 79 | 41 | 0.208 | 0.0027 | 0.015 | 77 |
| CC(C)(C(=O)Nc1nncs1)[C@H](c1ccccc1)c1ccc2[nH]ncc2c1 | 0.617 | 35 | < 30 | > 10 | 0.013 | > 5 | < 30 |
| CC(C)(C(=O)Nc1nccs1)[C@@H](c1ccccc1)c1ccc2c(cnn2-c2ccc(F)cc2)c1 | 0.0014 | 92 | 94 | 0.0076 | 0.006 | 0.0005 | 97 |
| CC(C)(C(=O)Nn1nccn1)C(c1ccccc1)c1ccc2c(cnn2-c2ccc(F)cc2)c1 (racemic) | 0.017 | 73 |  |  | 0.011 |  |  |
| CC(C)(C(=O)Nn1ncnn1)C(c1ccccc1)c1ccc2c(cnn2-c2ccc(F)cc2)c1 (racemic) | > 10 |  |  |  | 0.017 |  |  |
| Cc1cnc(NC(=O)C(C)(C)C(c2ccccc2)c2ccc3c(cnn3-c3ccc(F)cc3)c2)s1 (racemic) | 0.049 | 48 |  |  |  |  |  |
| Cc1nnc(NC(=O)C(C)(C)C(c2ccccc2)c2ccc3c(cnn3-c3ccc(F)cc3)c2)s1 (racemic) | 0.141 | 56 |  |  |  |  |  |
| CC(C)(C(=O)Nc1nncs1)C(c1ccccc1)c1ccc2c(cnn2CCCO)c1 (racemic) | 1.02 | 45 |  |  | 0.017 |  |  |
| CC(C)(C(=O)Nc1nncs1)C(c1ccccc1)c1ccc2c(cnn2Cc2ccccc2)c1 (racemic) | 1.93 | 62 |  |  |  |  |  |
| CC(C)(C(=O)Nc1nncs1)C(c1ccccc1)c1ccc2c(cnn2CCc2ccccc2)c1 (racemic) | > 10 | < 30 |  |  | 0.046 |  |  |
| CCC(c1ccc2c(cnn2-c2ccc(F)cc2)c1)C(C)(C)C(=O)Nc1nccs1 (racemic) | 0.087 | 62 |  |  |  |  |  |
| CC(C)C(c1ccc2c(cnn2-c2ccc(F)cc2)c1)C(C)(C)C(=O)Nc1nncs1 (racemic) | 0.081 | 29 |  |  |  |  |  |
| CC(C)(C(=O)Nc1nncs1)C(Cc1ccccc1)c1ccc2c(cnn2-c2ccc(F)cc2)c1 (racemic) | 0.705 | 37 |  |  |  |  |  |
| CC(C)(C(=O)Nc1nccs1)C(c1ccc2c(cnn2-c2ccc(F)cc2)c1)C1CCCC1 (racemic) | 0.082 | 47 |  |  |  |  |  |
| CC(C)(C(=O)Nc1nccs1)C(c1ccc2c(cnn2-c2ccc(F)cc2)c1)C1CCCCC1 (racemic) | 0.066 | 55 |  |  | 0.018 |  |  |
| CC(C)(C(=O)Nc1ccsc1)C(c1ccccc1)c1ccc2c(cnn2-c2ccc(F)cc2)c1 (racemic) | 0.073 | 68 |  |  |  |  |  |
| CC(C)(C(=O)Nc1nncs1)C(c1ccccc1)c1ccc2c(cnn2-c2ccc(Cl)cc2)c1 (racemic) | 0.023 | 96 | 55 | 0.256 |  | 0.01 | 84 |

| SMILES | EC50 (Glucocorticoid receptor [1]) [µM] | Efficacy [2] [%] | Efficacy [3] [%] | EC50 (Glucocorticoid receptor [4]) [µM] | Ki (Glucocorticoid receptor [5]) [µM] | EC50 (Glucocorticoid receptor [6]) [µM] | Efficacy [7] [%] |
| --- | --- | --- | --- | --- | --- | --- | --- |
| CC(C)(C(=O)Nc1nncs1)C(c1ccccc1)c1ccc2c(cnn2-c2ccc(Br)cc2)c1 (racemic) | 0.956 | < 30 |  |  |  |  |  |
| CC(C)(C(=O)Nc1nncs1)C(c1ccccc1)c1ccc2c(cnn2-c2ccccn2)c1 (racemic) | 0.127 | 62 |  |  |  |  |  |
| CC(C)(C(=O)Nc1nncs1)C(c1ccccc1)c1ccc2c(cnn2-c2ccncc2)c1 (racemic) | 0.106 | 56 | < 30 | > 10 | 0.0019 | 0.078 | 56 |
| COc1cccc(-n2ncc3cc(C(c4ccccc4)C(C)(C)C(=O)Nc4nncs4)ccc32)c1 (racemic) | 1.2 | < 30 | < 30 | > 10 |  |  |  |
| COc1ccc(-n2ncc3cc(C(c4ccccc4)C(C)(C)C(=O)Nc4nncs4)ccc32)cc1 (racemic) | 0.056 | 76 | < 30 | > 10 |  | 0.143 | 62 |
| CC(C)(C(=O)Nc1nncs1)C(c1ccccc1)c1ccc2c(cnn2-c2ccc(O)cc2)c1 (racemic) | 0.271 | 69 | < 30 | > 10 |  | > 5 | < 30 |
| CC(C)Cn1ncc2cc(C(c3ccccc3)C(C)(C)C(=O)Nc3nncs3)ccc21 (racemic) | 0.114 | 76 | < 30 | > 10 |  | 1.82 | 77 |
| CC(C)CCn1ncc2cc(C(c3ccccc3)C(C)(C)C(=O)Nc3nncs3)ccc21 (racemic) | 0.045 | 96 | 66 | 0.132 | 0.0057 | 0.049 | 87 |
| CC(C)(C(=O)Nc1nncs1)C(c1ccccc1)c1ccc2c(cnn2CCO)c1 (racemic) | 0.55 | 32 |  |  |  | 1.05 | 27 |
| CC(C)(C(=O)Nc1nncs1)C(c1ccccc1)c1ccc2c(cnn2-c2ccccc2)c1 (racemic) | 0.02 | 73 |  |  |  |  |  |
| CC(C)(C(=O)Nc1nncs1)C(c1ccccc1)c1ccc2c(cnn2-c2ccc(F)cc2)c1 (racemic) | 0.023 | 81 |  |  | 0.018 |  |  |
| CC(C)(C(=O)Nc1nccs1)C(c1ccccc1)c1ccc2c(cnn2-c2ccc(F)cc2)c1 (racemic) | 0.0041 | 79 |  |  | 0.015 |  |  |
| CC(C)(C(=O)Nc1nccs1)C(c1ccncc1)c1ccc2c(cnn2-c2ccc(F)cc2)c1 (racemic) |  | 60 |  |  |  |  |  |
| CC(C)(C(=O)Nc1nncs1)C(c1ccccc1)c1ccc2c(cnn2C2CCCCCC2)c1 (racemic) |  | 85 | 60 |  |  |  | 86 |
| CC(C)CC(c1ccc2c(cnn2-c2ccc(F)cc2)c1)C(C)(C)C(=O)Nc1nncs1 (racemic) |  | 60 |  |  |  |  |  |
| CC(C)n1ncc2cc(C(c3ccccc3)C(C)(C)C(=O)Nc3nncs3)ccc21 (racemic) |  | 82 | < 30 |  |  |  | 44 |
| Cc1csc(NC(=O)C(C)(C)C(c2ccccc2)c2ccc3c(cnn3-c3ccc(F)cc3)c2)n1 (racemic) |  | 74 |  |  |  |  |  |
| CC(C(=O)Nc1nncs1)C(c1ccccc1)c1ccc2c(cnn2-c2ccc(F)cc2)c1 (single isomer, unassigned; diastereomer 1) |  | 42 |  |  |  |  |  |
| CC(C(=O)Nc1nncs1)[C@@H](c1ccccc1)c1ccc2c(cnn2-c2ccc(F)cc2)c1 (single isomer, unassigned; diastereomer 2) |  | 103 | 76 |  |  |  |  |
| CC(C(=O)Nc1nncs1)[C@@H](c1ccccc1)c1ccc2c(cnn2-c2ccc(F)cc2)c1 (single isomer, unassigned; diastereomer 3) |  | 106 | 122 |  |  |  |  |
| CC(C(=O)Nc1nncs1)C(c1ccccc1)c1ccc2c(cnn2-c2ccc(F)cc2)c1 (single isomer, unassigned; diastereomer 4) |  | 89 | 100 |  |  |  |  |

Source: ChEMBL document CHEMBL2424628, “Discovery of potent and selective nonsteroidal indazolyl amide glucocorticoid receptor agonists” (Bioorg Med Chem Lett, 2013)
